Reference: ChEMBL document CHEMBL2040734, “Benzothiazoles: search for anticancer agents” (2012)

Columns and labels:
Format in all cases: functional
MDA-MB-468 = assay: Cytotoxicity against human MDA-MB-468 cells assessed as cell growth at 0.01 uM after 48 hrs by sulforhodamine B assay; details: MDA-MB-468, 48 h, read-out: Activity
EKVX = assay: Cytotoxicity against human EKVX cells assessed as cell growth at 0.1 uM after 48 hrs by sulforhodamine B assay; details: read-out: Activity
How it was run: (§1)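 Five-dose NCI panel run at 0.01, 0.1, 1, 10 and 100 µM. Cells were in RPMI 1640 with 5% FBS and 2 mM L-glutamine, seeded at 5000–40,000 cells/well and pre-incubated 24 h. Drug was diluted from a DMSO stock into medium with 50 µg/ml gentamicin. Exposure was 48 h at 37 °C, 5% CO2. Cells were fixed with cold TCA and stained with 0.4% SRB, read at 515 nm. Percent growth came from time-zero, control and test absorbances.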

NCI-H23 [1] = assay: Cytotoxicity against human NCI-H23 cells assessed as cell growth at 0.1 uM after 48 hrs by sulforhodamine B assay; details: NCI-H23, 48 h, read-out: Activity
NCI-H522 [2] = assay: Cytotoxicity against human NCI-H522 cells assessed as cell growth at 0.1 uM after 48 hrs by sulforhodamine B assay; details: NCI-H522, 48 h, read-out: Activity
SK-MEL-28 [3] = assay: Cytotoxicity against human SK-MEL-28 cells assessed as cell growth at 0.1 uM after 48 hrs by sulforhodamine B assay; details: SK-MEL-28, 48 h, read-out: Activity
IGROV-1 [4] = assay: Cytotoxicity against human IGROV1 cells assessed as cell growth at 0.1 uM after 48 hrs by sulforhodamine B assay; details: IGROV-1, 48 h, read-out: Activity
OVCAR-8 = assay: Cytotoxicity against human OVCAR8 cells assessed as cell growth at 0.1 uM after 48 hrs by sulforhodamine B assay; details: OVCAR-8, 48 h, read-out: Activity
CAKI-1 [5] = assay: Cytotoxicity against human Caki1 cells assessed as cell growth at 0.1 uM after 48 hrs by sulforhodamine B assay; details: CAKI-1, 48 h, read-out: Activity
How it was run: (§2)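 NCI-60 five-dose screen. Cells were grown in RPMI 1640 with 5% FBS and 2 mM L-glutamine and preincubated 24 h. Compound (DMSO stock) was tested at 0.01, 0.1, 1, 10 and 100 µM for 48 h at 37 °C. Cells were fixed in situ with cold TCA (final 10%) and stained with 0.4% SRB. A515 was read, and percent growth was calculated against time-zero and control plates.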

COLO 205 [6] = assay: Cytotoxicity against human COLO205 cells assessed as cell growth at 100 uM after 48 hrs by sulforhodamine B assay; details: COLO 205, 48 h, read-out: Activity; how it was run: as §2
HCT-116 = assay: Cytotoxicity against human HCT116 cells assessed as cell growth at 100 uM after 48 hrs by sulforhodamine B assay; details: HCT-116, 48 h, read-out: Activity; how it was run: as §1
SNB-19 = assay: Cytotoxicity against human SNB19 cells assessed as cell growth at 100 uM after 48 hrs by sulforhodamine B assay; details: SNB-19, 48 h, read-out: Activity
U-251 = assay: Cytotoxicity against human U251 cells assessed as cell growth at 100 uM after 48 hrs by sulforhodamine B assay; details: U-251, 48 h, read-out: Activity
SK-MEL-28 [7] = assay: Cytotoxicity against human SK-MEL-28 cells assessed as cell growth at 100 uM after 48 hrs by sulforhodamine B assay; details: SK-MEL-28, 48 h, read-out: Activity
UO-31 = assay: Cytotoxicity against human UO31 cells assessed as cell growth at 0.1 uM after 48 hrs by sulforhodamine B assay; details: UO-31, 48 h, read-out: Activity
MDA-MB-231 = assay: Cytotoxicity against human MDA-MB-231 cells assessed as cell growth at 100 uM after 48 hrs by sulforhodamine B assay; details: MDA-MB-231, 48 h, read-out: Activity
NCI-H322M = assay: Cytotoxicity against human NCI-H322M cells assessed as cell growth at 1 uM after 48 hrs by sulforhodamine B assay; details: read-out: Activity
Malme-3M = assay: Cytotoxicity against human MALME-3M cells assessed as cell growth at 1 uM after 48 hrs by sulforhodamine B assay; details: read-out: Activity
NCI-H23 [8] = assay: Cytotoxicity against human NCI-H23 cells assessed as cell growth at 10 uM after 48 hrs by sulforhodamine B assay; details: NCI-H23, 48 h, read-out: Activity
COLO 205 [9] = assay: Cytotoxicity against human COLO205 cells assessed as cell growth at 10 uM after 48 hrs by sulforhodamine B assay; details: COLO 205, 48 h, read-out: Activity; how it was run: as §2
KM12 = assay: Cytotoxicity against human KM12 cells assessed as cell growth at 10 uM after 48 hrs by sulforhodamine B assay; details: KM12, 48 h, read-out: Activity
SF-539 = assay: Cytotoxicity against human SF539 cells assessed as cell growth at 10 uM after 48 hrs by sulforhodamine B assay; details: SF-539, 48 h, read-out: Activity
IGROV-1 [10] = assay: Cytotoxicity against human IGROV1 cells assessed as cell growth at 10 uM after 48 hrs by sulforhodamine B assay; details: IGROV-1, 48 h, read-out: Activity
786-0 = assay: Cytotoxicity against human 786-0 cells assessed as cell growth at 10 uM after 48 hrs by sulforhodamine B assay; details: 786-0, 48 h, read-out: Activity; how it was run: as §2
MOLT-4 = assay: Cytotoxicity against human MOLT4 cells assessed as cell growth at 100 uM after 48 hrs by sulforhodamine B assay; details: MOLT-4, 48 h, read-out: Activity
OVCAR-5 = assay: Cytotoxicity against human OVCAR5 cells assessed as cell growth at 10 '-5 M after 48 hrs by sulforhodamine B assay; details: OVCAR-5, 48 h, read-out: Activity
BT-549 = assay: Cytotoxicity against human BT549 cells assessed as cell growth at 10 '-5 M after 48 hrs by sulforhodamine B assay; details: BT-549, 48 h, read-out: Activity
How it was run: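 Primary NCI-60 single-dose screen at 10 µM. Cells were grown in RPMI 1640 with 5% FBS and 2 mM L-glutamine and plated 24 h before drug addition. Compound was solubilized in DMSO, then exposed for 48 h at 37 °C under 5% CO2. Cells were TCA-fixed and stained with SRB, and absorbance was read at 515 nm. Growth was expressed relative to time-zero and untreated controls.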

SK-MEL-2 = assay: Growth inhibition of human SK-MEL-2 cells after 48 hrs by sulforhodamine B assay; details: SK-MEL-2, 48 h
How it was run: (§3)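 Adherent NCI-60 lines were grown in RPMI 1640 with 5% FBS and 2 mM L-glutamine, plated at 5000–40,000 cells/well and preincubated 24 h. They were then exposed to five concentrations (0.01–100 µM, from a DMSO stock) for 48 h at 37 °C, 5% CO2. Cells were fixed with cold TCA (10% final, 60 min, 4 °C) and stained with 0.4% SRB. Dye was solubilized in 10 mM Tris base and A515 read. GI50 was derived from time-zero, control and treated absorbances.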

CAKI-1 [11] = assay: Growth inhibition of human Caki1 cells after 48 hrs by sulforhodamine B assay; details: CAKI-1, 48 h; for CC50: read-out: LC50 (the source's name); how it was run: as §3
NCI-H522 [12] = assay: Cytotoxicity against human NCI-H522 cells assessed as cell growth at 0.01 uM after 48 hrs by sulforhodamine B assay; details: NCI-H522, 48 h, read-out: Activity

SMILES	growth at 0.01 µM (MDA-MB-468) [%]	growth at 0.1 µM (EKVX) [%]	growth at 0.1 µM (NCI-H23 [1]) [%]	growth at 0.1 µM (NCI-H522 [2]) [%]	growth at 0.1 µM (SK-MEL-28 [3]) [%]	growth at 0.1 µM (IGROV-1 [4]) [%]	growth at 0.1 µM (OVCAR-8) [%]	growth at 0.1 µM (CAKI-1 [5]) [%]	growth at 100 µM (COLO 205 [6]) [%]	growth at 100 µM (HCT-116) [%]	growth at 100 µM (SNB-19) [%]	growth at 100 µM (U-251) [%]	growth at 100 µM (SK-MEL-28 [7]) [%]	growth at 0.1 µM (UO-31) [%]	growth at 100 µM (MDA-MB-231) [%]	growth at 1 µM (NCI-H322M) [%]	growth at 1 µM (Malme-3M) [%]	growth at 10 µM (NCI-H23 [8]) [%]	growth at 10 µM (COLO 205 [9]) [%]	growth at 10 µM (KM12) [%]	other results
Cc1ccc2nc(Nc3c(C)cccc3C)sc2c1	88	89	92	85	92	108	105	83	64	49	30	31	55	97	-6	91	57	58	49	30	growth at 10 µM (SF-539): 57%; growth at 10 µM (IGROV-1 [10]): 42%; growth at 10 µM (786-0): 56%; growth at 100 µM (MOLT-4): 86%; growth at 10 µM (OVCAR-5): 65.6%; growth at 10 µM (BT-549): 37.1%; LC50 (concentration killing 50% of cells present at time zero) (SK-MEL-2): > 100000 nM; TGI (SK-MEL-2): > 100000 nM; GI50 (CAKI-1 [11]): 564 nM; TGI (CAKI-1 [11]): > 100000 nM; CC50 (CAKI-1 [11]): > 100000 nM; growth at 0.01 µM (NCI-H522 [12]): 85%
Clc1cccc(Cl)c1Nc1nc2cccc(Cl)c2s1	89	82	83	86	94	103	101	73	-52	-73	-63	-50	-69	56	-70	76	52	-71	-91	-96	growth at 10 µM (SF-539): -81%; growth at 10 µM (IGROV-1 [10]): -55%; growth at 10 µM (786-0): -93%; growth at 100 µM (MOLT-4): -23%; growth at 10 µM (OVCAR-5): 1.07%; growth at 10 µM (BT-549): -67.8%; GI50 (SK-MEL-2): 1430 nM; TGI (SK-MEL-2): 3350 nM; GI50 (CAKI-1 [11]): 259 nM; TGI (CAKI-1 [11]): 1460 nM; CC50 (CAKI-1 [11]): 4230 nM; growth at 0.01 µM (NCI-H522 [12]): 88%
